Sampled rows, rich in hits. Any-hit rate of the full collection: about 2.3%.
SKN-1 inh – inhibitors of C. elegans SKN-1; 360,000 tested, 0.49% active; AID 624304; C. elegans VP596 Pgst-4::GFP/RFP ratio, acrylamide-induced, 24 h; inhibition, % at 21.8 µM;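 active = interference check ratio from 0.5 to 1.5 plus GFP to RFP signal ratio inhibition reaching or exceeding a fixed threshold, cut at about 30% in these data, passing the limit was not always enough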
MPTP inh – permeability transition pore inhibition | 360,000 tested, 1.4% active | AID 602449 | inhibition, % at 10 µM | isolated mouse mitochondria, Ca2+ swelling absorbance, 30 min;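 active = inhibition of 50% or more, scaled per plate between neutral and stimulator controls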;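 note: 0% = DMSO wells given calcium and 100% = 1 mM EGTA wells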
ATG4B inhibitor – inhibitors of human ATG4B cysteine protease; Q9Y4P1; ATG4B cleavage of LC3-PLA2, NBD-HPC fluorescence, 1 h; inhibition, % at 8.33 µM; 340,000 tested, 0.51% active; in the data active = inhibition above about 40%
Target sequence (Q9Y4P1 whole entry, looked up): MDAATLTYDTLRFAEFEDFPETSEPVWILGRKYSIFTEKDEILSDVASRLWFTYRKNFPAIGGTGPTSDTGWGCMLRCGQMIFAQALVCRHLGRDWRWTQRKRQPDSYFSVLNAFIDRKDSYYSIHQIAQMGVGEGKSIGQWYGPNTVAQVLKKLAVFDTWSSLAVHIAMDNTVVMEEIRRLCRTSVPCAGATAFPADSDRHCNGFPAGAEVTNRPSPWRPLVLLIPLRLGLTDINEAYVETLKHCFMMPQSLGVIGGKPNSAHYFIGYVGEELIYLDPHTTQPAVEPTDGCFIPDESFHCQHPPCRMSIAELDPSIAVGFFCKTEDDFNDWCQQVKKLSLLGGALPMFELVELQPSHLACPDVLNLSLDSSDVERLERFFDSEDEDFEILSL
MT1-MMP act inh – MT1-MMP (human) activation inhibition. AID 651647. GFP/RFP ratio change, % at 20 µM. 360,000 tested, 0.061% active. P50281. HT1080 RFP-PRO-GFP cells, GFP/RFP ratio fluorescence, overnight; percent of plate control window, DMSO zero;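 active = GFP/RFP ratio change of at least 30% with cell ATP level not reduced by more than half and red fluorescence within 50% of control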
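Read-out: GFP/RFP fluorescence ratio; Test system: RFP-PRO-GFP reporter HT1080 cells; Compound dosing: single-point 20 µM compound, 1% DMSO; Times: overnight compound exposure at 37 °C.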
The depositor's hits bear a star; . = not tested or not shown.

SMILES	SKN-1 inh	MPTP inh	ATG4B inhibitor	MT1-MMP act inh
S=C(NCc1cccnc1)Nc1cccc(Cl)c1	5	-1	-5	-1
Clc1cccc(OCc2nc(-c3ccncc3)no2)c1	48*	3	-20	1
COc1ccccc1N1CCN(C(=O)NCc2cccc(C(F)(F)F)c2)CC1	-4	1	44*	2
COc1ccc(CNC(=O)c2c(N)n(CCCN3CCOCC3)c3nc4ccccc4nc23)cc1	36*	-3	-29	-1
O=C(NCc1ccc(Cl)cc1)C1CCN(c2nnc(N3CCCC3=O)s2)CC1	37*	-2	1	2
CNNC(=S)Nc1cccc(C(F)(F)F)c1	-1	3	4	0
O=C(COC(=O)c1ccc(Br)o1)Nc1ccc(S(=O)(=O)N2CCCC2)cc1	40*	-2	-15	0
CCc1ccc(NC(=O)c2cc(-c3ccco3)on2)cc1	45*	0	-4	0
CC1=C/C(=N\OS(=O)(=O)c2ccccc2)C(C(C)C)=CC1=O	-4	6	2	-11
COc1ccc(CCN2CC(C(=O)N3CCCCCC3)CCC2=O)cc1 (stereo not drawn)	-3	0	6	1
CCCCCn1cnc2sc(-c3ccccc3)cc2c1=O	40*	6	3	-4
COc1ccc(Cc2c(-c3ccco3)nc3c(C)cc(Br)cn23)c(C)c1	48*	-2	.	-6
Cc1ccc(C(=O)CSC2=C(C#N)C(c3ccco3)C3=C(CC(C)(C)CC3=O)N2)cc1 (stereo not drawn)	28*	1	-11	0
CC(C)N(CCO)C(=O)CCc1nnc(Cc2cccc(C(F)(F)F)c2)o1	-12	0	14	-4
CC(C)CCNC(=O)NC(=O)COC(=O)/C=C/c1cnc2ccccc2n1	37*	3	-2	-4
N/C(=N\OC(=O)c1ccc(Cl)cc1Cl)c1ccccn1	52*	1	-7	1
COc1cccc(-c2nc(-c3cccs3)no2)c1	46*	2	31	-1
S=C(NNc1cccc(Cl)c1)NC1CCCCC1	1	3	-9	-1
Cc1cc(NC(=O)c2cccc(S(=O)(=O)Nc3cccc(C(=O)O)c3)c2)no1	-6	0	1	-12
Cc1sc2nc(SCC(=O)Nc3ccc(Cl)c(C(=O)O)c3)[nH]c(=O)c2c1C	6	-2	-2	1
O=C(O)c1ccccc1C=NN1CCCCCC1	-13	-1	-1	3
O=C1CCCC2=C1C(c1cccc(O)c1)C1=C(N2)c2ccccc2C1=O (stereo not drawn)	19	3	0	6
S=C(Nc1ccccc1)Nc1nc2ccccc2n1CCOc1ccccc1	41*	4	1	9
COc1ccc2c3c(ccc2c1)C(=O)/C(=C/O)CC3	20	-1	3	-2
CC(C)(C)C(=O)Cn1c(=N)n(Cc2ccccc2)c2ccccc21	7	-6	2	-8
SMILES	SKN-1 inh	MPTP inh	ATG4B inhibitor	MT1-MMP act inh
Clc1cccc(/C=N/N2CCN(Cc3ccccc3)CC2)c1	44*	1	4	10
CC1(C)c2ccccc2C(=O)c2ccccc21	46*	2	16	8
Cc1ccc(NC(=O)c2cc(C(C)(C)C)nn2Cc2ccccc2)cc1	0	44	-4	-5
NC(=O)CC(NC(=O)Cc1cccc2ccccc12)c1ccc(N2CCC(N3CCCCC3)CC2)c([N+](=O)[O-])c1 (stereo not drawn)	46*	1	2	5
FC(F)(F)c1cnc(Oc2ccc(-c3nnco3)cc2)c(Cl)c1	29	-1	-18	1
Cc1cc(Br)ccc1OCCn1ccnc1	11	0	-3	-4
Brc1ccc(/C=N/Nc2ccc3ccccc3n2)cc1	45*	4	-10	.
Cc1ccccc1-c1nc2c(s1)CCc1onc(-c3ccc(Cl)cc3)c1-2	14	-1	1	1
CC(O)[C@H]1CNCCN1CCc1cccc2ccccc12 (stereo partly drawn)	-12	0	0	-3
Cc1ccc(OCc2cc(C(=O)NC(C)Cc3cccnc3)no2)cc1C (stereo not drawn)	10	-1	-2	-3
COc1ccc(CCNC(=S)N2CCN(S(=O)(=O)c3ccccc3)CC2)cc1	15	0	-7	1
CCOC(=O)/C=C1/SCC(=O)N1CC(=O)Nc1cccc(F)c1	-6	0	-16	-12
c1ccc(-c2nc3cc4ccccc4cc3[nH]2)nc1	42*	-2	-8	11
O=C1C=C(N2CCOCC2)c2cccc3cccc1c23	23	1	.	17
COc1cccc(-n2cnnn2)c1	40*	0	2	-3
CCOc1ccc(N=Nc2c(=O)[nH]n3c(C)cc(C)nc23)cc1	45*	0	3	18
Cc1ccc(C2=NN(S(C)(=O)=O)C(c3ccc4c(c3)OCO4)C2)cc1 (stereo not drawn)	38*	24	3	5
CCN(CC)C(=O)Oc1ccc(Cl)c2ccccc12	16	-1	1	4
C=CCN1C(=O)CS/C1=C(\C#N)S(=O)(=O)c1ccc(C)cc1	34*	-1	0	38
Cc1c(NC(=O)CSc2nnc(C(C)N(C)C)n2-c2ccccc2)c(=O)n(-c2ccccc2)n1C (stereo not drawn)	3	0	-4	1
COc1cccc(-n2cc(CNCc3cn(C)nc3-c3ccccc3F)cn2)c1	0	1	-27	3
Cn1cc([N+](=O)[O-])c(C(=O)n2cccn2)n1	1	0	-1	1
CN(C)C(=O)CSc1nc2ccccc2c(=O)[nH]1	1	-4	1	-5
COc1ccc(/C=N/n2c(=O)[nH]c3c([nH]c4ccc(Br)cc43)c2=O)cc1CN1CCOCC1	37*	4	-3	5
O=C(O)c1cc2ccccc2c(N=Nc2cccnc2)c1O	39*	1	0	2
SMILES	SKN-1 inh	MPTP inh	ATG4B inhibitor	MT1-MMP act inh
CC1Cc2cc(S(=O)(=O)CCC(=O)NCc3ccco3)ccc2N1C(=O)C1CC1 (stereo not drawn)	4	-1	-9	-1
Clc1ccc(OCc2cnc(Cl)s2)cc1	61*	0	10	2
Cc1cc(C(=O)O)cc(S(=O)(=O)Nc2ccccc2C(=O)NC(C)c2ccccc2)c1C (stereo not drawn)	2	-1	2	1
CCC(=O)N1c2ccc(S(=O)(=O)CCC(=O)NCc3cccs3)cc2CC1C (stereo not drawn)	43*	0	-3	1
COc1ccc(-n2c(CN3CCN(c4ccccn4)CC3)nc3ccc([N+](=O)[O-])cc3c2=O)c(OC)c1	-2	2	-4	-1
Fc1cc(Br)ccc1COc1ccc(-c2nnco2)cc1	49*	0	-4	4
FCCCOc1ccc(/C=N/OCc2ccc(Cl)cc2)cc1	42*	5	1	-5
CCOc1ccc(CN(C)C(=O)CNC(=O)c2ccc(Br)o2)cc1OC	27	-1	-1	1
O=C(C1CCN(S(=O)(=O)c2ccc(Br)s2)CC1)N1CCc2ccccc21	-2	0	41*	-1
CC(C)(C)OC(=O)NCCc1onc(-c2cccc([N+](=O)[O-])c2)c1C(=O)O	7	-2	.	8
CCNc1ccc(S(=O)(=O)N(C)C)cc1NCC(=O)Nc1ccccc1F	16	15	-4	1
OCC[C@H]1C[C@H](O)[C@@H](O)[C@@]2(CCCc3ccccc3O2)O1	12	0	5	1
